Laboratory results taken from ChEMBL document CHEMBL1155539, “Discovery of 4-[1-[([1-[4-(trifluoromethyl)benzyl]-1H-indol-7-yl]carbonyl)amino]cyclopropyl]benzoic acid (MF-766), a highly potent and selective EP4 antagonist for treating inflammatory pain” (Bioorg Med Chem Lett, 2010).

Experiments:
Rattus norvegicus = assay: Antiinflammatory activity in rat assessed as inhibition of complete Freund's adjuvant-induced paw swelling administered daily once 9 days after adjuvant challenge measured on day 18; type: functional
Procedure, shortened: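 Rat adjuvant-induced arthritis model with daily dosing in mg/kg/day. Dose groups were 0, 0.001, 0.01, 0.1 and 1 mg/kg, plus a non-AIA control group. Primary and secondary paw swelling were scored as % inhibition relative to vehicle-treated arthritic rats, and ED50 was estimated from the dose–response.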

[1] = biological target: T1, Prostaglandin E2 receptor EP3 subtype (Homo sapiens, UniProt P43115); assay: Displacement of [3H]PGE2 from human prostanoid EP3 receptor expressed in HEK293-EBNA cells after 60 mins by scintillation counting; type: cell-based
T1 sequence (P43115 whole entry): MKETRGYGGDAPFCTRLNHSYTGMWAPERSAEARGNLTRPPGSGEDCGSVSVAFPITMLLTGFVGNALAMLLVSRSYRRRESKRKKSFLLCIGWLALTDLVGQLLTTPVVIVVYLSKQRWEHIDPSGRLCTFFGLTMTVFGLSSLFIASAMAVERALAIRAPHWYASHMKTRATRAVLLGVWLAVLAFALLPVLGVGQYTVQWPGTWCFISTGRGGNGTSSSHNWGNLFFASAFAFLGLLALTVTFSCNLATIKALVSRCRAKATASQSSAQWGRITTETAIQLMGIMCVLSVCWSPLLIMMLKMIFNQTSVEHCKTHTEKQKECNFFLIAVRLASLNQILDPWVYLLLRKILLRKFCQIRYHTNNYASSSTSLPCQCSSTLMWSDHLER

Thromboxane A2 receptor = biological target: T2, Thromboxane A2 receptor (Homo sapiens, UniProt P21731); assay: Displacement of [3H]SQ-29548 from human prostanoid TP receptor expressed in HEK293-EBNA cells after 60 mins by scintillation counting; type: cell-based
T2 sequence (P21731 whole entry): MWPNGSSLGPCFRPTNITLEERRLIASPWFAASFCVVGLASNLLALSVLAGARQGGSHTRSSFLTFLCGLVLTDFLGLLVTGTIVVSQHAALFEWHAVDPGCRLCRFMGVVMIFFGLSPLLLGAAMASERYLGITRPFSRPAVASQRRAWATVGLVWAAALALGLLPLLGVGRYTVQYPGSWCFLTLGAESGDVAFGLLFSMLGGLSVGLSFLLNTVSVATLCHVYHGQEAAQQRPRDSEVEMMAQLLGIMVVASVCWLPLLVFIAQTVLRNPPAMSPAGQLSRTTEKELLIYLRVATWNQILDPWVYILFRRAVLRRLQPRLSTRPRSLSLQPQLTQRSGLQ

[2] = biological target: T3, Prostaglandin D2 receptor 2 (Homo sapiens, UniProt Q9Y5Y4); assay: Displacement of [3H]PGD2 from human Prostanoid DP2 receptor expressed in HEK293-EBNA cells after 60 mins by scintillation counting; type: cell-based
T3 sequence (Q9Y5Y4 whole entry): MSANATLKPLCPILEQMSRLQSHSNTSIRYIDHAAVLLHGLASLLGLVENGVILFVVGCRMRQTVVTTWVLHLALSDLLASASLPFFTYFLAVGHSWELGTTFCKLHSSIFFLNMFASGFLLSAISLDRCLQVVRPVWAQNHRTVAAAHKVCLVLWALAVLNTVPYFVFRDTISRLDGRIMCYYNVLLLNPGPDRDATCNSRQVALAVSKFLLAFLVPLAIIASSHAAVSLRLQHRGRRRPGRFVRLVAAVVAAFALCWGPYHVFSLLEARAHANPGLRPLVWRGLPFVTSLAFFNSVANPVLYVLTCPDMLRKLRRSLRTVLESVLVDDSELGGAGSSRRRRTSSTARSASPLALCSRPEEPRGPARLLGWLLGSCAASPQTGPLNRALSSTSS

[3] = biological target: T4, Prostaglandin E2 receptor EP4 subtype (Homo sapiens, UniProt P35408); assay: Antagonist activity at human prostanoid EP4 receptor expressed in HEK293 cells assessed as inhibition of PGE2-induced cAMP accumulation by scintillation proximity assay; type: functional, cell-based
Procedure, shortened: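 Read-out was inhibition of PGE2-induced cAMP accumulation at EP4. Values are means from at least two independent experiments.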

[4] = biological target: T4, Prostaglandin E2 receptor EP4 subtype; assay: Displacement of [3H]PGE2 from human prostanoid EP4 receptor expressed in HEK293-EBNA cells after 60 mins by scintillation counting; type: cell-based
[5] = biological target: Prostaglandin E2 receptor EP2 subtype (Homo sapiens, UniProt P43116); assay: Displacement of [3H]PGE2 from human prostanoid EP2 receptor expressed in HEK293-EBNA cells after 60 mins by scintillation counting; type: cell-based
[6] = biological target: T5, Prostaglandin E2 receptor EP1 subtype (Homo sapiens, UniProt P34995); assay: Displacement of [3H]PGE2 from human prostanoid EP1 receptor expressed in HEK293-EBNA cells after 60 mins by scintillation counting; type: cell-based
T5 sequence (P34995 whole entry): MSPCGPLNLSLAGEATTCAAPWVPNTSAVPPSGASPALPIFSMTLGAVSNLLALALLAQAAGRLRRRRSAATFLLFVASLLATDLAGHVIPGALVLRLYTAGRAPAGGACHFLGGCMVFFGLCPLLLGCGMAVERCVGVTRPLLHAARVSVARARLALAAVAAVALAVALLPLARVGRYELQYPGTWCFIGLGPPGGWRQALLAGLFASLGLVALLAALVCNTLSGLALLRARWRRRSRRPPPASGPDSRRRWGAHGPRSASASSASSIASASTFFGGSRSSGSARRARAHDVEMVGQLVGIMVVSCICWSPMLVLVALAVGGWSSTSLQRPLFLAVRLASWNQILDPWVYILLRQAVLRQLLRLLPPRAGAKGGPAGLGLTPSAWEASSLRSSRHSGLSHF

[7] = biological target: T6, Prostaglandin D2 receptor (Homo sapiens, UniProt Q13258); assay: Displacement of [3H]PGD2 from human Prostanoid DP1 receptor expressed in HEK293-EBNA cells after 60 mins by scintillation counting; type: cell-based
T6 sequence (Q13258 whole entry): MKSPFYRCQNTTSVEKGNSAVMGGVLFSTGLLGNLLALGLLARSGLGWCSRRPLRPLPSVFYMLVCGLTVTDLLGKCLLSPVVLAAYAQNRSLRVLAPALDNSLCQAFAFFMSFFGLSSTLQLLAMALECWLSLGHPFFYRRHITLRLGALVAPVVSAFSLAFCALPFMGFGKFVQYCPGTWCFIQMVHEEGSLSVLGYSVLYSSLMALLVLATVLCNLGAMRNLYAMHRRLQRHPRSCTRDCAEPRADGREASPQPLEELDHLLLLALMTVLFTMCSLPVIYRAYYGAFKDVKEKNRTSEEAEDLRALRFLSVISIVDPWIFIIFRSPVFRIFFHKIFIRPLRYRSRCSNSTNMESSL

Prostacyclin receptor = Prostacyclin receptor (Homo sapiens, UniProt P43119); assay: Displacement of [3H]iloprost from human prostanoid IP receptor expressed in HEK293-EBNA cells after 60 mins by scintillation counting; type: cell-based
[8] = biological target: Prostaglandin F2-alpha receptor (Homo sapiens, UniProt P43088); assay: Displacement of [3H]PGF2alpha from human prostanoid FP receptor expressed in HEK293-EBNA cells after 60 mins by scintillation counting; type: cell-based
Sequence of Prostaglandin F2-alpha receptor (P43088 whole entry): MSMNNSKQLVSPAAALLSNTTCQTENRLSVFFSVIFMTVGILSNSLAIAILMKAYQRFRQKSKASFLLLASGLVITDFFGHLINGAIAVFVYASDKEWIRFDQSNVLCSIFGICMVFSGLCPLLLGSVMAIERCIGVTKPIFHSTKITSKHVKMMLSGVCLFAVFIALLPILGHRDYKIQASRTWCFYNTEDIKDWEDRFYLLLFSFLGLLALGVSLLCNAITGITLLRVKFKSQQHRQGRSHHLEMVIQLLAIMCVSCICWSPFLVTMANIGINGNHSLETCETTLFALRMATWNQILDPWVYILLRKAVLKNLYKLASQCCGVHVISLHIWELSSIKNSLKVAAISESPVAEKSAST

Sequence of Prostacyclin receptor (P43119 whole entry): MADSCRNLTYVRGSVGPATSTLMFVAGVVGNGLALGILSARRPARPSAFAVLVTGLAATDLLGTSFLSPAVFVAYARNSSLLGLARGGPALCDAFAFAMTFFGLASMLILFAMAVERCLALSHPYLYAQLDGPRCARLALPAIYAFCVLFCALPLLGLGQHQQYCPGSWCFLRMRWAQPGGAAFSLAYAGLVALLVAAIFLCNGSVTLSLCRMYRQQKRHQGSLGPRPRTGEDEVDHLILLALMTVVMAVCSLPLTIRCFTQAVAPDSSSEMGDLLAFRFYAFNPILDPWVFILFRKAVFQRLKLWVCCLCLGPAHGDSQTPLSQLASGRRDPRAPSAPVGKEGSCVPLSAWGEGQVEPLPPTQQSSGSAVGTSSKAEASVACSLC
T4 sequence (P35408 whole entry): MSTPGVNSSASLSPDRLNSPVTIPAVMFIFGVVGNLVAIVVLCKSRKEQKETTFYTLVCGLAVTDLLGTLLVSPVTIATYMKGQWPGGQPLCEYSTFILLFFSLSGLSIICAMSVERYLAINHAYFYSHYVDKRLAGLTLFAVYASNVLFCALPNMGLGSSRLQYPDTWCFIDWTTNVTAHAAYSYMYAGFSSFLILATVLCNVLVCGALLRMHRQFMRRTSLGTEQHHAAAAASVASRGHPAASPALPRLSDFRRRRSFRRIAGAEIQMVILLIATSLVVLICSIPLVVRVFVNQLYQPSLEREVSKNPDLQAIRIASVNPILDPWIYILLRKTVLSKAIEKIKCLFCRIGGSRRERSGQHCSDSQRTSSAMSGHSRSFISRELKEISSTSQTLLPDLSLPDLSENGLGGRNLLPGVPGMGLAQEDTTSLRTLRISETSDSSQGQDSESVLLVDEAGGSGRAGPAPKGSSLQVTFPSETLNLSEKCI
Sequence of Prostaglandin E2 receptor EP2 subtype (P43116 whole entry): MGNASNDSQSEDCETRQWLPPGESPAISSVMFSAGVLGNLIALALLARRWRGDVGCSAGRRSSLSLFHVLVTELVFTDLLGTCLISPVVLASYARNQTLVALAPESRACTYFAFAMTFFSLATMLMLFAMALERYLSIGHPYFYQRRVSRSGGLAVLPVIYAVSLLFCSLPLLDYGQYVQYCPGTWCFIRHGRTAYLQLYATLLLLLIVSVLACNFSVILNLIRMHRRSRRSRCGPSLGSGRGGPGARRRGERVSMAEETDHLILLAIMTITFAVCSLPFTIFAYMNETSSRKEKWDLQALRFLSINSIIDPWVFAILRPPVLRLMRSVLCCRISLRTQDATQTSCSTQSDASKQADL

Row | Compound | Ki [1] [nM] | Ki (Thromboxane A2 receptor) [nM] | Ki [2] [nM] | IC50 [3] [nM] | Ki [4] [nM] | Ki [5] [nM] | Ki [6] [nM] | Ki [7] [nM] | Ki (Prostacyclin receptor) [nM] | Ki [8] [nM] | ED50 (Rattus norvegicus) [mg/kg/day] | ED80 (Rattus norvegicus) [mg/kg]
1 | CS(=O)(=O)c1ccc(C2=C(c3ccccc3)C(=O)OC2)cc1 [ROFECOXIB] |  |  |  |  |  |  |  |  |  |  | 0.7 | 
2 | Cc1cn(Cc2cccc(Cl)c2)c2c(C(=O)N[C@@H](C)c3ccc(C(=O)O)cc3)cccc12 |  |  |  |  | 39.5 |  |  | 1200 |  |  |  | 
3 | C[C@H](NC(=O)c1cc(Cl)ccc1Oc1ccc(F)cc1)c1ccc(C(=O)O)cc1 |  |  |  |  |  |  |  |  |  |  |  | 11.5
4 | O=C(O)c1ccc(C2(NC(=O)c3cc(Cl)cc4ccn(Cc5ccc(C(F)(F)F)cc5)c34)CC2)cc1 | ≥ 1290 | ≥ 1290 | ≥ 1290 | 1.26 | 0.31 | ≥ 1290 | ≥ 1290 | 561 | ≥ 1290 | ≥ 1290 |  | 
5 | C[C@H](NC(=O)c1cc(Cl)cc2ccn(Cc3cccc(Cl)c3)c12)c1ccc(C(=O)O)cc1 | ≥ 110 | ≥ 110 | ≥ 110 | 1.5 | 0.81 | ≥ 110 | ≥ 110 | 63 | ≥ 110 | ≥ 110 |  | 
6 | Cc1cc2cccc(C(=O)N[C@@H](C)c3ccc(C(=O)O)cc3)c2n1Cc1cccc(Cl)c1 |  |  |  |  | 56 |  |  | 450 |  |  |  | 
7 | C[C@H](NC(=O)c1cccc2c(Cl)cn(Cc3cccc(Cl)c3)c12)c1ccc(C(=O)O)cc1 | ≥ 930 | ≥ 930 | ≥ 930 |  | 20.1 | ≥ 930 | ≥ 930 | 14 | ≥ 930 | ≥ 930 |  | 

More lines, main results first:

Row | Ki [1] [nM] | Ki (Thromboxane A2 receptor) [nM] | Ki [2] [nM] | IC50 [3] [nM] | Ki [4] [nM] | Ki [5] [nM] | Ki [6] [nM] | Ki [7] [nM] | Ki (Prostacyclin receptor) [nM] | Ki [8] [nM] | Compound | ED50 (Rattus norvegicus) [mg/kg/day] | ED80 (Rattus norvegicus) [mg/kg]
8 | ≥ 504 | ≥ 504 | ≥ 504 | 3.3 | 2.4 | ≥ 504 | ≥ 504 | 404 | ≥ 504 | ≥ 504 | C[C@H](NC(=O)c1cc(F)cc2ccn(Cc3cccc(Cl)c3)c12)c1ccc(C(=O)O)cc1 |  | 
9 | ≥ 2500 | ≥ 2500 | ≥ 2500 | 5.9 | 2.7 | ≥ 2500 | ≥ 2500 | 16 | ≥ 2500 | ≥ 2500 | C[C@H](NC(=O)c1cccc2ccn(Cc3cccc(Cl)c3)c12)c1ccc(C(=O)O)cc1 |  | 
10 | ≥ 100 | ≥ 100 | ≥ 100 | 1.12 | 0.44 | ≥ 100 | ≥ 100 | 209 | ≥ 100 | ≥ 100 | C[C@H](NC(=O)c1cc(Cl)cc2ccn(Cc3ccc(C(F)(F)F)cc3)c12)c1ccc(C(=O)O)cc1 |  | 
11 | ≥ 785 | ≥ 785 | ≥ 785 | 11.8 | 4.8 | ≥ 785 | ≥ 785 | 885 | ≥ 785 | ≥ 785 | C[C@H](NC(=O)c1cccc2ccn(Cc3cccc(C(F)(F)F)c3)c12)c1ccc(C(=O)O)cc1 |  | 
12 | ≥ 580 | ≥ 580 | ≥ 580 | 2.7 | 0.62 | ≥ 580 | ≥ 580 | 1390 | ≥ 580 | ≥ 580 | C[C@H](NC(=O)c1cccc2ccn(Cc3ccc(C(F)(F)F)cc3)c12)c1ccc(C(=O)O)cc1 |  | 
13 | ≥ 260 | ≥ 260 | ≥ 260 | 1.4 | 0.38 | ≥ 260 | ≥ 260 | 49 | ≥ 260 | ≥ 260 | C[C@H](NC(=O)c1cccc2ccn(Cc3cc(Cl)cc(OC(F)(F)F)c3)c12)c1ccc(C(=O)O)cc1 |  | 
